Measured values published in ChEMBL document CHEMBL5143539, “Synthesis and evaluation of dual-action kanglemycin-fluoroquinolone hybrid antibiotics” (Bioorg Med Chem Lett, 2022).
Converted amounts (≈) assume the structure as drawn.

Tests used:
Staphylococcus aureus [1] = assay: Antibacterial activity against rifampicin resistant Staphylococcus aureus harboring RpoBH481Y mutant assessed as inhibition of bacterial growth; assay type: functional
Staphylococcus aureus [2] = assay: Antibacterial activity against wild type Staphylococcus aureus assessed as inhibition of bacterial growth; assay type: functional
Escherichia coli = assay: Antibacterial activity against Escherichia coli assessed as inhibition of bacterial growth; assay type: functional
Procedure, shortened: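 Run in duplicate, with the same result obtained in each trial.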

Staphylococcus aureus [3] = assay: Antibacterial activity against ciprofloxacin resistant Staphylococcus aureus harboring ParCS80F and GyrAS84L double mutant assessed as inhibition of bacterial growth; assay type: functional
Staphylococcus aureus [4] = assay: Antibacterial activity against Staphylococcus aureus harboring RpoBH481Y/ParCS80F/GyrAS84L triple mutant assessed as inhibition of bacterial growth; assay type: functional
HEK293 = assay: Cytotoxicity against HEK293 cells; assay type: toxicity, cell-based, Homo sapiens

Row | SMILES | MIC (Staphylococcus aureus [1]) [µg/mL] | MIC (Staphylococcus aureus [2]) [µg/mL] | MIC (Escherichia coli) [µg/mL] | MIC (Staphylococcus aureus [3]) [µg/mL] | MIC (Staphylococcus aureus [4]) [µg/mL] | IC50 (HEK293) [µg/mL]
1 | CC(=O)O[C@H]1[C@H](C)[C@H](O)[C@H](C)[C@@H](O)[C@@H](C(C)OC(=O)C(C)(C)CC(=O)O)/C=C/C=C(/C)C(=O)NC2=CC(=O)c3c(c(O)c(C)c4c3C(=O)[C@@](C)(O/C=C/[C@H](O[C@H]3C[C@@H]5OCO[C@@H]5[C@@H](C)O3)[C@H]1C)O4)C2=O (some centres undefined) | > 64 | 0.25 (≈ 0.255 µM) | > 64 | 0.25 (≈ 0.255 µM) | > 64 | –
2 | CC(=O)O[C@H]1[C@H](C)[C@H](O)[C@H](C)[C@@H](O)[C@@H](C(C)OC(=O)C(C)(C)CC(=O)N[C@@H]2CCCCN(c3c(F)cc4c(=O)c(C(=O)O)cn(C5CC5)c4c3Cl)C2)/C=C/C=C(/C)C(=O)NC2=CC(=O)c3c(c(O)c(C)c4c3C(=O)[C@@](C)(O/C=C/[C@H](O[C@H]3C[C@@H]5OCO[C@@H]5[C@@H](C)O3)[C@H]1C)O4)C2=O (some centres undefined) | 16 (≈ 11.8 µM) | 16 (≈ 11.8 µM) | > 64 | 16 (≈ 11.8 µM) | > 64 | > 64
3 | CC(=O)O[C@H]1[C@H](C)[C@H](O)[C@H](C)[C@@H](O)[C@@H](C(C)OC(=O)C(C)(C)CC(=O)O)/C=C/C=C(/C)C(=O)Nc2c3oc4cc(NC5(c6c(F)cc7c(=O)c(C(=O)O)cn8c7c6OC[C@@H]8C)CC5)cc(O)c4nc-3c3c4c(c(C)c(O)c3c2=O)O[C@](C)(O/C=C/[C@H](O[C@H]2C[C@@H]3OCO[C@@H]3[C@@H](C)O2)[C@H]1C)C4=O (some centres undefined) | 32 (≈ 22.8 µM) | 8 (≈ 5.7 µM) | 4 (≈ 2.85 µM) | 8 (≈ 5.7 µM) | > 64 | > 64
4 | CC(=O)O[C@H]1[C@H](C)[C@H](O)[C@H](C)[C@@H](O)[C@@H](C(C)OC(=O)C(C)(C)CC(=O)NC2(c3c(F)cc4c(=O)c(C(=O)O)cn5c4c3OC[C@@H]5C)CC2)/C=C/C=C(/C)C(=O)NC2=CC(=O)c3c(c(O)c(C)c4c3C(=O)[C@@](C)(O/C=C/[C@H](O[C@H]3C[C@@H]5OCO[C@@H]5[C@@H](C)O3)[C@H]1C)O4)C2=O (some centres undefined) | > 64 | 8 (≈ 6.24 µM) | > 64 | 8 (≈ 6.24 µM) | > 64 | > 64
5 | COc1c(N2CCN(C(=O)CC(C)(C)C(=O)OC(C)[C@H]3/C=C/C=C(/C)C(=O)NC4=CC(=O)c5c(c(O)c(C)c6c5C(=O)[C@@](C)(O/C=C/[C@H](O[C@H]5C[C@@H]7OCO[C@@H]7[C@@H](C)O5)[C@@H](C)[C@@H](OC(C)=O)[C@H](C)[C@H](O)[C@H](C)[C@H]3O)O6)C4=O)C(C)C2)c(F)cc2c(=O)c(C(=O)O)cn(C3CC3)c12 (some centres undefined) | > 64 | 64 (≈ 47.8 µM) | > 64 | 32 (≈ 23.9 µM) | > 64 | 21 (≈ 15.7 µM)
6 | CC(=O)O[C@H]1[C@H](C)[C@H](O)[C@H](C)[C@@H](O)[C@@H](C(C)OC(=O)C(C)(C)CC(=O)O)/C=C/C=C(/C)C(=O)Nc2c3oc4cc(N5CCN(c6cc7c(cc6F)c(=O)c(C(=O)O)cn7C6CC6)CC5)cc(O)c4nc-3c3c4c(c(C)c(O)c3c2=O)O[C@](C)(O/C=C/[C@H](O[C@H]2C[C@@H]3OCO[C@@H]3[C@@H](C)O2)[C@H]1C)C4=O (some centres undefined) | 32 (≈ 22.6 µM) | 0.5 (≈ 0.353 µM) | 8 (≈ 5.65 µM) | 0.5 (≈ 0.353 µM) | > 64 | > 64
7 | CC(=O)O[C@H]1[C@H](C)[C@H](O)[C@H](C)[C@@H](O)[C@@H](C(C)OC(=O)C(C)(C)CC(=O)N2Cc3cc(-c4ccc5c(=O)c(C(=O)O)cn(C6CC6)c5c4OC(F)F)ccc3[C@H]2C)/C=C/C=C(/C)C(=O)NC2=CC(=O)c3c(c(O)c(C)c4c3C(=O)[C@@](C)(O/C=C/[C@H](O[C@H]3C[C@@H]5OCO[C@@H]5[C@@H](C)O3)[C@H]1C)O4)C2=O (some centres undefined) | 16 (≈ 11.5 µM) | 8 (≈ 5.75 µM) | > 64 | 8 (≈ 5.75 µM) | > 64 | 19 (≈ 13.7 µM)
8 | CC(=O)O[C@H]1[C@H](C)[C@H](O)[C@H](C)[C@@H](O)[C@@H](C(C)OC(=O)C(C)(C)CC(=O)N[C@H]2[C@@H]3CN(c4nc5c(cc4F)c(=O)c(C(=O)O)cn5-c4ccc(F)cc4F)C[C@@H]32)/C=C/C=C(/C)C(=O)NC2=CC(=O)c3c(c(O)c(C)c4c3C(=O)[C@@](C)(O/C=C/[C@H](O[C@H]3C[C@@H]5OCO[C@@H]5[C@@H](C)O3)[C@H]1C)O4)C2=O (some centres undefined) | 16 (≈ 11.6 µM) | 8 (≈ 5.8 µM) | > 64 | 8 (≈ 5.8 µM) | > 64 | > 64
9 | CC(=O)O[C@H]1[C@H](C)[C@H](O)[C@H](C)[C@@H](O)[C@@H](C(C)OC(=O)C(C)(C)CC(=O)N2CCN(c3cc4c(cc3F)c(=O)c(C(=O)O)cn4C3CC3)CC2)/C=C/C=C(/C)C(=O)NC2=CC(=O)c3c(c(O)c(C)c4c3C(=O)[C@@](C)(O/C=C/[C@H](O[C@H]3C[C@@H]5OCO[C@@H]5[C@@H](C)O3)[C@H]1C)O4)C2=O (some centres undefined) | > 64 | 16 (≈ 12.4 µM) | > 64 | 32 (≈ 24.7 µM) | > 64 | 23 (≈ 17.8 µM)
10 | COc1c(N2CCCC(N(C)c3cc(O)c4nc5c6c7c8c(C)c(O)c6c(=O)c(c-5oc4c3)NC(=O)/C(C)=C\C=C\[C@H](C(C)OC(=O)C(C)(C)CC(=O)O)[C@H](O)[C@@H](C)[C@@H](O)[C@@H](C)[C@H](OC(C)=O)[C@H](C)[C@@H](O[C@H]3C[C@@H]4OCO[C@@H]4[C@@H](C)O3)/C=C/O[C@@](C)(O8)C7=O)C2)c(F)cc2c(=O)c(C(=O)O)cn(C3CC3)c12 (some centres undefined) | 16 (≈ 10.9 µM) | 8 (≈ 5.43 µM) | 64 (≈ 43.4 µM) | 16 (≈ 10.9 µM) | > 64 | 36 (≈ 24.4 µM)
11 | COc1c(N2C[C@@H]3CCCN(C(=O)CC(C)(C)C(=O)OC(C)[C@H]4/C=C/C=C(/C)C(=O)NC5=CC(=O)c6c(c(O)c(C)c7c6C(=O)[C@@](C)(O/C=C/[C@H](O[C@H]6C[C@@H]8OCO[C@@H]8[C@@H](C)O6)[C@@H](C)[C@@H](OC(C)=O)[C@H](C)[C@H](O)[C@H](C)[C@H]4O)O7)C5=O)[C@@H]3C2)c(F)cc2c(=O)c(C(=O)O)cn(C3CC3)c12 (some centres undefined) | > 64 | 32 (≈ 23.4 µM) | > 64 | 32 (≈ 23.4 µM) | > 64 | 28 (≈ 20.5 µM)
12 | CC(=O)O[C@H]1[C@H](C)[C@H](O)[C@H](C)[C@@H](O)[C@@H](C(C)OC(=O)C(C)(C)CC(=O)O)/C=C/C=C(/C)C(=O)Nc2c3oc4cc(N5Cc6cc(-c7ccc8c(=O)c(C(=O)O)cn(C9CC9)c8c7OC(F)F)ccc6[C@H]5C)cc(O)c4nc-3c3c4c(c(C)c(O)c3c2=O)O[C@](C)(O/C=C/[C@H](O[C@H]2C[C@@H]3OCO[C@@H]3[C@@H](C)O2)[C@H]1C)C4=O (some centres undefined) | 2 (≈ 1.32 µM) | 1 (≈ 0.662 µM) | 16 (≈ 10.6 µM) | 1 (≈ 0.662 µM) | > 64 | > 64
13 | COc1c(N2CCCC(N(C)C(=O)CC(C)(C)C(=O)OC(C)[C@H]3/C=C/C=C(/C)C(=O)NC4=CC(=O)c5c(c(O)c(C)c6c5C(=O)[C@@](C)(O/C=C/[C@H](O[C@H]5C[C@@H]7OCO[C@@H]7[C@@H](C)O5)[C@@H](C)[C@@H](OC(C)=O)[C@H](C)[C@H](O)[C@H](C)[C@H]3O)O6)C4=O)C2)c(F)cc2c(=O)c(C(=O)O)cn(C3CC3)c12 (some centres undefined) | > 64 | 32 (≈ 23.6 µM) | > 64 | 16 (≈ 11.8 µM) | > 64 | 23 (≈ 17 µM)
14 | CO/N=C1\CN(c2nc3c(cc2F)c(=O)c(C(=O)O)cn3C2CC2)CC1CNC(=O)CC(C)(C)C(=O)OC(C)[C@H]1/C=C/C=C(/C)C(=O)NC2=CC(=O)c3c(c(O)c(C)c4c3C(=O)[C@@](C)(O/C=C/[C@H](O[C@H]3C[C@@H]5OCO[C@@H]5[C@@H](C)O3)[C@@H](C)[C@@H](OC(C)=O)[C@H](C)[C@H](O)[C@H](C)[C@H]1O)O4)C2=O (some centres undefined) | > 64 | 16 (≈ 11.8 µM) | > 64 | 8 (≈ 5.91 µM) | > 64 | > 64
15 | CNC1CCCN(c2c(F)cc3c(=O)c(C(=O)O)cn(C4CC4)c3c2OC)C1 (centres undefined) [BALOFLOXACIN] | 0.13 (≈ 0.334 µM) | 0.13 (≈ 0.334 µM) | 0.5 (≈ 1.28 µM) | 4 (≈ 10.3 µM) | 4 (≈ 10.3 µM) | –
16 | N[C@@H]1CCCCN(c2c(F)cc3c(=O)c(C(=O)O)cn(C4CC4)c3c2Cl)C1 [BESIFLOXACIN] | 0.031 (≈ 0.0787 µM) | 0.031 (≈ 0.0787 µM) | 0.25 (≈ 0.635 µM) | 0.5 (≈ 1.27 µM) | 0.5 (≈ 1.27 µM) | –
17 | O=C(O)c1cn(C2CC2)c2cc(N3CCNCC3)c(F)cc2c1=O [CIPROFLOXACIN] | 0.25 (≈ 0.754 µM) | 0.25 (≈ 0.754 µM) | – | 32 (≈ 96.6 µM) | – | –
18 | C[C@H]1NCc2cc(-c3ccc4c(=O)c(C(=O)O)cn(C5CC5)c4c3OC(F)F)ccc21 [GARENOXACIN] | 0.016 (≈ 0.0375 µM) | 0.016 (≈ 0.0375 µM) | 0.016 (≈ 0.0375 µM) | 0.5 (≈ 1.17 µM) | 0.5 (≈ 1.17 µM) | –
19 | COc1c(N2CCNC(C)C2)c(F)cc2c(=O)c(C(=O)O)cn(C3CC3)c12 (centres undefined) [GATIFLOXACIN] | 0.063 (≈ 0.168 µM) | 0.063 (≈ 0.168 µM) | 0.016 (≈ 0.0426 µM) | 2 (≈ 5.33 µM) | 2 (≈ 5.33 µM) | –
20 | CO/N=C1\CN(c2nc3c(cc2F)c(=O)c(C(=O)O)cn3C2CC2)CC1CN (centres undefined) [GEMIFLOXACIN] | 0.016 (≈ 0.0411 µM) | 0.016 (≈ 0.0411 µM) | 0.0078 (≈ 0.02 µM) | 1 (≈ 2.57 µM) | 1 (≈ 2.57 µM) | –
21 | COc1c(N2C[C@@H]3CCCN[C@@H]3C2)c(F)cc2c(=O)c(C(=O)O)cn(C3CC3)c12 [MOXIFLOXACIN] | 0.016 (≈ 0.0399 µM) | 0.016 (≈ 0.0399 µM) | 0.031 (≈ 0.0772 µM) | – | – | –
22 | C[C@H]1COc2c(C3(N)CC3)c(F)cc3c(=O)c(C(=O)O)cn1c23 [PAZUFLOXACIN] | 0.13 (≈ 0.408 µM) | 0.13 (≈ 0.408 µM) | 0.016 (≈ 0.0503 µM) | 4 (≈ 12.6 µM) | 4 (≈ 12.6 µM) | –
23 | N[C@@H]1[C@H]2CN(c3nc4c(cc3F)c(=O)c(C(=O)O)cn4-c3ccc(F)cc3F)C[C@@H]12 [TROVAFLOXACIN] | 0.016 (≈ 0.0384 µM) | 0.0078 (≈ 0.0187 µM) | 0.0078 (≈ 0.0187 µM) | 1 (≈ 2.4 µM) | 1 (≈ 2.4 µM) | –
